ChEMBL document CHEMBL3769341, “Discovery and Characterization of GSK2801, a Selective Chemical Probe for the Bromodomains BAZ2A and BAZ2B” (J Med Chem, 2016)
Activity calls are given as the source filed them. The calls are words filed in the database; no cut-off is given here.

What was measured:
[1] = molecular target: Transcription initiation factor TFIID subunit 1 (Homo sapiens) (UniProt P21675); test: Binding affinity to biotinylated TAF1 bromodomain-2 (unknown origin) expressed in Escherichia coli at 0.2 to 1 uM by Biolayer Interferometric analysis
Sequence of Transcription initiation factor TFIID subunit 1 (Homo sapiens) (P21675 whole entry): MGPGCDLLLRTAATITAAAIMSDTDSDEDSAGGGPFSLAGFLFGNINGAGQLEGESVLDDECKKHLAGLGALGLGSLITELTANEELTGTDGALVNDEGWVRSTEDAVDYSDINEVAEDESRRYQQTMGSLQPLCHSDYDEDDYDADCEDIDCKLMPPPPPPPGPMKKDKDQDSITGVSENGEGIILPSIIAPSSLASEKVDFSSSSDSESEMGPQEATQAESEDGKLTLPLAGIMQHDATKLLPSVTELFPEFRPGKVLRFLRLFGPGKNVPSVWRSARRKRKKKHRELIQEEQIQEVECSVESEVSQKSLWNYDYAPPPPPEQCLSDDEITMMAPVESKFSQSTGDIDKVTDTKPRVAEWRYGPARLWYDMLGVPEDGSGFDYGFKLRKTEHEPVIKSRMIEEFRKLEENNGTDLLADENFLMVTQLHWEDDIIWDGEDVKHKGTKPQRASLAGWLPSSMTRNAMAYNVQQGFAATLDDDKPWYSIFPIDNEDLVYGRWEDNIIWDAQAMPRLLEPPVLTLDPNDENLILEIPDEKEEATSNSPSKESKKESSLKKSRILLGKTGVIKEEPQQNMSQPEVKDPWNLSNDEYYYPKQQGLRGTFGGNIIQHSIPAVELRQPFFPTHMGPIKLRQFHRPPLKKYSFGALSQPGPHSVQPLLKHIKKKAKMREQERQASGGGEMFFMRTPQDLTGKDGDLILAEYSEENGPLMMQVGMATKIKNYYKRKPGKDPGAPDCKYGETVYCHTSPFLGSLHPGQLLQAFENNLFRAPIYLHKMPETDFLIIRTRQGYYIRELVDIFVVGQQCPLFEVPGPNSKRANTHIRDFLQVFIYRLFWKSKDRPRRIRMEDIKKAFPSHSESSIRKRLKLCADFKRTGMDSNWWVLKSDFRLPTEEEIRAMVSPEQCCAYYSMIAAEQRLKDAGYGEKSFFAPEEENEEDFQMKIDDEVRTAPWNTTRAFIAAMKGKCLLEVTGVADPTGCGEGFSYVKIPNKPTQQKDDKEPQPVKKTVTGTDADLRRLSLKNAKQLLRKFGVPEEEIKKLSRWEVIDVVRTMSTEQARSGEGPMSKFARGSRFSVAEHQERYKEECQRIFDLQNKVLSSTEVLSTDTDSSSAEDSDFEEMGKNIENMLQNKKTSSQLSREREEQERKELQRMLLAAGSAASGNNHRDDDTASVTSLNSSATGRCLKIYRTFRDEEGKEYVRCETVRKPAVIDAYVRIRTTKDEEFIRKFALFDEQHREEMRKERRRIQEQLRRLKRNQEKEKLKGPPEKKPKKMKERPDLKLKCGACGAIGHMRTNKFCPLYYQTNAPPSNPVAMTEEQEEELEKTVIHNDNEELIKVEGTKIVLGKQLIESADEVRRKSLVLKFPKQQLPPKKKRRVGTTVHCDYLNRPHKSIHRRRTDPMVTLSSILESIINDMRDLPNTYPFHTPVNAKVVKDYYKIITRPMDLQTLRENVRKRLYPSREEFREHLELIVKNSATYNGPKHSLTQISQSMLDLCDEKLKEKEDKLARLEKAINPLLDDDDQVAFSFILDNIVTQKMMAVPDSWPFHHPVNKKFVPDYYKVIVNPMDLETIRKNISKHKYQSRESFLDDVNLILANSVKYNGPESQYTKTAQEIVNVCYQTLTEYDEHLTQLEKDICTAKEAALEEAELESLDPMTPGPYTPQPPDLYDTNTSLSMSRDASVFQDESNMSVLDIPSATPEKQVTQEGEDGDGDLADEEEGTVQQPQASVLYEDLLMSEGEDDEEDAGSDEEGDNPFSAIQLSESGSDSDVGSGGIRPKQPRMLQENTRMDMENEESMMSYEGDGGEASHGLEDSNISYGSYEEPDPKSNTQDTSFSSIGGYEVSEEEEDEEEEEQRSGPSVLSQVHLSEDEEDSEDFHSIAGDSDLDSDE
Procedure, shortened: (§1)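 Bromodomains carrying a BirA biotin ligase targeting sequence, coexpressed with BirA in bacteria to give homogeneous in vivo biotin labelling, checked by mass spectrometry. Biotinylated proteins probed by biolayer interferometry with compound at two concentrations, 0.2 and 1.0 μM.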

[2] = molecular target: Histone acetyltransferase KAT2B (Homo sapiens) (UniProt Q92831); test: Binding affinity to biotinylated PCAF (unknown origin) expressed in Escherichia coli at 0.2 to 1 uM by Biolayer Interferometric analysis; procedure, shortened: as §1
[3] = molecular target: Histone acetyltransferase p300 (Homo sapiens) (UniProt Q09472); test: Binding affinity to biotinylated EP300 (unknown origin) expressed in Escherichia coli at 0.2 to 1 uM by Biolayer Interferometric analysis; procedure, shortened: as §1
[4] = molecular target: Protein polybromo-1 (Homo sapiens) (UniProt Q86U86); test: Binding affinity to biotinylated PB1 bromodomain-2 (unknown origin) expressed in Escherichia coli at 0.2 to 1 uM by Biolayer Interferometric analysis; procedure, shortened: as §1
Sequence of Protein polybromo-1 (Homo sapiens) (Q86U86 whole entry): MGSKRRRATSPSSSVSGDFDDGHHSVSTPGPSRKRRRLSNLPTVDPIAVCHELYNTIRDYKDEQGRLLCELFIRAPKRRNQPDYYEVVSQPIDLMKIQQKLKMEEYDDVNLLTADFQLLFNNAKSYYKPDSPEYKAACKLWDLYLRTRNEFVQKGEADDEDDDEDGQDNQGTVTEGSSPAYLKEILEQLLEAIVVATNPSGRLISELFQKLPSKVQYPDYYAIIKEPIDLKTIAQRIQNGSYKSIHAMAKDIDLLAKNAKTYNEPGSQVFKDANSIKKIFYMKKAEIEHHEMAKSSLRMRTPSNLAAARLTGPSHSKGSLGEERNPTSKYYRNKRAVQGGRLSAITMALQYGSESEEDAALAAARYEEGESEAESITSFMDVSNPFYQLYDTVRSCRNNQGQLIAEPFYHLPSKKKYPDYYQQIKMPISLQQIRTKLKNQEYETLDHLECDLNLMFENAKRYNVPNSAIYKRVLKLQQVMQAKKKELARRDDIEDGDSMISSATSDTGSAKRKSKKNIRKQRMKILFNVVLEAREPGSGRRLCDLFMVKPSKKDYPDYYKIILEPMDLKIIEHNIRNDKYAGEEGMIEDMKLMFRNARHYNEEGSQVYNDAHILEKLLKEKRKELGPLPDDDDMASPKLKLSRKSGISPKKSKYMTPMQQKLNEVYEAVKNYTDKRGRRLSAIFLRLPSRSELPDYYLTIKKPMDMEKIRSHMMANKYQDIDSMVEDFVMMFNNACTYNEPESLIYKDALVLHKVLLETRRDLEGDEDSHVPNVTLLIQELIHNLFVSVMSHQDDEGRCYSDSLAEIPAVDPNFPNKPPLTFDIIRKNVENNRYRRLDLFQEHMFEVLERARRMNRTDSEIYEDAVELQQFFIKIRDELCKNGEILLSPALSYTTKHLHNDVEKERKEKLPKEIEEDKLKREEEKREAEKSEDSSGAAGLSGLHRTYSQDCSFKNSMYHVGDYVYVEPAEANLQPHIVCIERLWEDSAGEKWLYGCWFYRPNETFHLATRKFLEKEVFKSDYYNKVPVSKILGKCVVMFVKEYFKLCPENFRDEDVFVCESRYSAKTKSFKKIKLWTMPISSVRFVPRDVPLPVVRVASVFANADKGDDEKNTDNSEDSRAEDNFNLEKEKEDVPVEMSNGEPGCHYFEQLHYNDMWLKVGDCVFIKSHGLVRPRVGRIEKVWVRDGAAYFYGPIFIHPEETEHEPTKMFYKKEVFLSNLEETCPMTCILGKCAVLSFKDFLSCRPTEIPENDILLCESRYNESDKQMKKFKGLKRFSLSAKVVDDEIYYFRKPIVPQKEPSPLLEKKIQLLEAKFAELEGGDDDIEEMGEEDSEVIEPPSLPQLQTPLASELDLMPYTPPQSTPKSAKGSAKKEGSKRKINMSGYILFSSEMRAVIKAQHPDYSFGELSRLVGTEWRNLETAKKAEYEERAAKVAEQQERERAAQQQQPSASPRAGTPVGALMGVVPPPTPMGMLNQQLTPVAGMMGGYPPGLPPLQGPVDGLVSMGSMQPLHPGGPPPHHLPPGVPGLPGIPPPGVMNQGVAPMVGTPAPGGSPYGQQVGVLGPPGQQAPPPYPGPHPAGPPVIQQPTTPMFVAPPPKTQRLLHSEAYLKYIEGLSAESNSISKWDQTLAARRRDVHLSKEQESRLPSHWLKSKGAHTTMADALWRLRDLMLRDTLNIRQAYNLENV

[5] = molecular target: Bromodomain-containing protein 2 (Homo sapiens) (UniProt P25440); test: Binding affinity to biotinylated BRD2 bromodomain-1 (unknown origin) expressed in Escherichia coli at 0.2 to 1 uM by Biolayer Interferometric analysis; procedure, shortened: as §1
Sequence of Bromodomain-containing protein 2 (Homo sapiens) (P25440 whole entry, looked up, the tested form may be a part): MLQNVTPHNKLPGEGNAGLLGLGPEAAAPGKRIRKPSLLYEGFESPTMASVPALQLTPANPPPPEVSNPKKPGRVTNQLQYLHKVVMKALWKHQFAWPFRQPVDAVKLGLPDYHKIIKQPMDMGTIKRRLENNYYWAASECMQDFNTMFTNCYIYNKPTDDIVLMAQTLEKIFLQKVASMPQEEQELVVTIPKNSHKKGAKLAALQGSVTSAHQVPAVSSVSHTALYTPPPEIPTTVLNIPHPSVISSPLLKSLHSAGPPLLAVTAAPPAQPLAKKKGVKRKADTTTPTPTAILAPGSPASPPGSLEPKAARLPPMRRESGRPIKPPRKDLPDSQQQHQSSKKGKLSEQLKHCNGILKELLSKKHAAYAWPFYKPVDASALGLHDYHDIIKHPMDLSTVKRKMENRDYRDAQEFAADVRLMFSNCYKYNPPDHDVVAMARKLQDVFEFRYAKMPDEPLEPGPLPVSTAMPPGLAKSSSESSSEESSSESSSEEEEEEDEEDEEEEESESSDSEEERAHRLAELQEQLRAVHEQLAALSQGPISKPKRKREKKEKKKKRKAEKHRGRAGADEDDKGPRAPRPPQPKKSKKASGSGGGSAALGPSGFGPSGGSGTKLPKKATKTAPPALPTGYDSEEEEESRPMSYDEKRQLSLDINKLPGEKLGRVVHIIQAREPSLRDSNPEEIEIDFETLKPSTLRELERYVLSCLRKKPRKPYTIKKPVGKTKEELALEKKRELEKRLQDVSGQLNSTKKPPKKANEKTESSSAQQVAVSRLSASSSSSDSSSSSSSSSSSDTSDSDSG

[6] = molecular target: Bromodomain-containing protein 3 (Homo sapiens) (UniProt Q15059); test: Binding affinity to biotinylated BRD3 bromodomain-1 (unknown origin) expressed in Escherichia coli at 0.2 to 1 uM by Biolayer Interferometric analysis; procedure, shortened: as §1
Sequence of Bromodomain-containing protein 3 (Homo sapiens) (Q15059 2-726 limits assumed): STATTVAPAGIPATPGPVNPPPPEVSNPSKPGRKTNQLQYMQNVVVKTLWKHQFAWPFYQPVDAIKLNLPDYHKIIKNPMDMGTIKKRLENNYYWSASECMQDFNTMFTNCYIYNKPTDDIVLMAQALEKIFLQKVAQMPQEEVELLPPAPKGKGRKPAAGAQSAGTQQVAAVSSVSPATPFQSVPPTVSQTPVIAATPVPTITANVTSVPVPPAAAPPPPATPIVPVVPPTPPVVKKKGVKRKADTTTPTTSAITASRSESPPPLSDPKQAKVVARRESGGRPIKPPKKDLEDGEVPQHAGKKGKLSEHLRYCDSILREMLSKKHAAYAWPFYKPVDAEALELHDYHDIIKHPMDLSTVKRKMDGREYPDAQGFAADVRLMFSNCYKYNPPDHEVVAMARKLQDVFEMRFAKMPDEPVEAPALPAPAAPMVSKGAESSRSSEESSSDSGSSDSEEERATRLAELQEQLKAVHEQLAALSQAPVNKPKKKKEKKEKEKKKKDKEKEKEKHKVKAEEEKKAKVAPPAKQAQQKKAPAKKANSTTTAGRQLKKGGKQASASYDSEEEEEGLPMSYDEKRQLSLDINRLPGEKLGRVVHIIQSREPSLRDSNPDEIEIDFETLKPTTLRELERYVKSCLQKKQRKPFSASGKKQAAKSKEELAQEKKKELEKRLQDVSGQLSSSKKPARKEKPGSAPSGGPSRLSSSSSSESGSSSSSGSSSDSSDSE

[7] = molecular target: Protein polybromo-1 (Homo sapiens) (UniProt Q86U86); test: Binding affinity to biotinylated PB1 bromodomain-5 (unknown origin) expressed in Escherichia coli at 0.2 to 1 uM by Biolayer Interferometric analysis; procedure, shortened: as §1
[8] = molecular target: Bromodomain-containing protein 2 (Homo sapiens) (UniProt P25440); test: Binding affinity to biotinylated BRD2 bromodomain-2 (unknown origin) expressed in Escherichia coli at 0.2 to 1 uM by Biolayer Interferometric analysis; procedure, shortened: as §1
[9] = molecular target: Bromodomain-containing protein 9 (Homo sapiens) (UniProt Q9H8M2); test: Binding affinity to biotinylated C-terminal Avi/His-TEV-fused BRD9 (unknown origin) expressed in Escherichia coli by isothermal titration calorimetric analysis
[10] = molecular target: Bromodomain and WD repeat-containing protein 3 (Homo sapiens) (UniProt Q6RI45); test: Binding affinity to biotinylated BRWD3 bromodomain-2 (unknown origin) expressed in Escherichia coli at 0.2 to 1 uM by Biolayer Interferometric analysis; procedure, shortened: as §1
[11] = molecular target: Histone-lysine N-methyltransferase ASH1L (Homo sapiens) (UniProt Q9NR48); test: Binding affinity to biotinylated ASH1L bromodomain (unknown origin) expressed in Escherichia coli at 0.2 to 1 uM by Biolayer Interferometric analysis; procedure, shortened: as §1
[12] = molecular target: Tyrosine-protein kinase BAZ1B (Homo sapiens) (UniProt Q9UIG0); test: Binding affinity to biotinylated BAZ1B (unknown origin) expressed in Escherichia coli at 0.2 to 1 uM by Biolayer Interferometric analysis; procedure, shortened: as §1
[13] = molecular target: Transcription initiation factor TFIID subunit 1-like (Homo sapiens) (UniProt Q8IZX4); test: Binding affinity to biotinylated TAF1L bromodomain-1 (unknown origin) expressed in Escherichia coli at 0.2 to 1 uM by Biolayer Interferometric analysis; procedure, shortened: as §1
[14] = molecular target: PH-interacting protein (Homo sapiens) (UniProt Q8WWQ0); test: Binding affinity to biotinylated PHIP (unknown origin) expressed in Escherichia coli at 0.2 to 1 uM by Biolayer Interferometric analysis; procedure, shortened: as §1
[15] = molecular target: ATPase family AAA domain-containing protein 2B (Homo sapiens) (UniProt Q9ULI0); test: Binding affinity to biotinylated KIAA1240 (unknown origin) expressed in Escherichia coli at 0.2 to 1 uM by Biolayer Interferometric analysis; procedure, shortened: as §1
[16] = molecular target: Chromatin remodeling regulator CECR2 (Homo sapiens) (UniProt Q9BXF3); test: Binding affinity to biotinylated CECR2 (unknown origin) expressed in Escherichia coli at 0.2 to 1 uM by Biolayer Interferometric analysis; procedure, shortened: as §1
[17] = molecular target: Bromodomain and WD repeat-containing protein 1 (Homo sapiens) (UniProt Q9NSI6); test: Binding affinity to biotinylated WDR9 (unknown origin) expressed in Escherichia coli at 0.2 to 1 uM by Biolayer Interferometric analysis; procedure, shortened: as §1
[18] = molecular target: Bromodomain testis-specific protein (Homo sapiens) (UniProt Q58F21); test: Binding affinity to biotinylated BRDT bromodomain-2 (unknown origin) expressed in Escherichia coli at 0.2 to 1 uM by Biolayer Interferometric analysis; procedure, shortened: as §1
[19] = molecular target: Bromodomain-containing protein 4 (Homo sapiens) (UniProt O60885); test: Binding affinity to biotinylated BRD4 bromodomain-2 (unknown origin) expressed in Escherichia coli at 0.2 to 1 uM by Biolayer Interferometric analysis; procedure, shortened: as §1
[20] = molecular target: Protein polybromo-1 (Homo sapiens) (UniProt Q86U86); test: Binding affinity to biotinylated PB1 bromodomain-1 (unknown origin) expressed in Escherichia coli at 0.2 to 1 uM by Biolayer Interferometric analysis; procedure, shortened: as §1
[21] = molecular target: Transcription intermediary factor 1-beta (Homo sapiens) (UniProt Q13263); test: Binding affinity to biotinylated TRIM28 (unknown origin) expressed in Escherichia coli at 0.2 to 1 uM by Biolayer Interferometric analysis; procedure, shortened: as §1
[22] = molecular target: SWI/SNF-related matrix-associated actin-dependent regulator of chromatin subfamily A member 4 (Homo sapiens) (UniProt P51532); test: Binding affinity to biotinylated SMARCA4 (unknown origin) expressed in Escherichia coli at 0.2 to 1 uM by Biolayer Interferometric analysis; procedure, shortened: as §1
[23] = molecular target: Transcription intermediary factor 1-alpha (Homo sapiens) (UniProt O15164); test: Binding affinity to biotinylated TIF1 bromodomain-1 (unknown origin) expressed in Escherichia coli at 0.2 to 1 uM by Biolayer Interferometric analysis; procedure, shortened: as §1
[24] = molecular target: Nucleosome-remodeling factor subunit BPTF (Homo sapiens) (UniProt Q12830); test: Binding affinity to biotinylated FALZ (unknown origin) expressed in Escherichia coli at 0.2 to 1 uM by Biolayer Interferometric analysis; procedure, shortened: as §1
Peregrin (Homo sapiens) = Peregrin (Homo sapiens) (UniProt P55201); test: Binding affinity to biotinylated BRPF1 bromodomain-1 (unknown origin) expressed in Escherichia coli at 0.2 to 1 uM by Biolayer Interferometric analysis; procedure, shortened: as §1
[25] = molecular target: Bromodomain testis-specific protein (Homo sapiens) (UniProt Q58F21); test: Binding affinity to biotinylated BRDT bromodomain-1 (unknown origin) expressed in Escherichia coli at 0.2 to 1 uM by Biolayer Interferometric analysis; procedure, shortened: as §1
[26] = molecular target: Nuclear body protein SP140 (Homo sapiens) (UniProt Q13342); test: Binding affinity to biotinylated SP140 (unknown origin) expressed in Escherichia coli at 0.2 to 1 uM by Biolayer Interferometric analysis; procedure, shortened: as §1
[27] = molecular target: Bromodomain-containing protein 3 (Homo sapiens) (UniProt Q15059); test: Binding affinity to biotinylated BRD3 bromodomain-2 (unknown origin) expressed in Escherichia coli at 0.2 to 1 uM by Biolayer Interferometric analysis; procedure, shortened: as §1
[28] = molecular target: ATPase family AAA domain-containing protein 2 (Homo sapiens) (UniProt Q6PL18); test: Binding affinity to biotinylated ATAD2 (unknown origin) expressed in Escherichia coli at 0.2 to 1 uM by Biolayer Interferometric analysis; procedure, shortened: as §1
[29] = molecular target: Histone acetyltransferase KAT2A (Homo sapiens) (UniProt Q92830); test: Binding affinity to biotinylated GCN5L2 (unknown origin) expressed in Escherichia coli at 0.2 to 1 uM by Biolayer Interferometric analysis; procedure, shortened: as §1
[30] = molecular target: Protein polybromo-1 (Homo sapiens) (UniProt Q86U86); test: Binding affinity to biotinylated PB1 bromodomain-6 (unknown origin) expressed in Escherichia coli at 0.2 to 1 uM by Biolayer Interferometric analysis; procedure, shortened: as §1
[31] = molecular target: Bromodomain-containing protein 1 (Homo sapiens) (UniProt O95696); test: Binding affinity to biotinylated BRD1 (unknown origin) expressed in Escherichia coli at 0.2 to 1 uM by Biolayer Interferometric analysis; procedure, shortened: as §1
[32] = molecular target: Bromodomain-containing protein 4 (Homo sapiens) (UniProt O60885); test: Binding affinity to biotinylated BRD4 bromodomain-1 (unknown origin) expressed in Escherichia coli at 0.2 to 1 uM by Biolayer Interferometric analysis; procedure, shortened: as §1
[33] = molecular target: SWI/SNF-related matrix-associated actin-dependent regulator of chromatin subfamily A member 2 (Homo sapiens) (UniProt P51531); test: Binding affinity to biotinylated SMARCA2 (unknown origin) expressed in Escherichia coli at 0.2 to 1 uM by Biolayer Interferometric analysis; procedure, shortened: as §1
[34] = molecular target: Bromodomain-containing protein 7 (Homo sapiens) (UniProt Q9NPI1); test: Binding affinity to biotinylated BRD7 (unknown origin) expressed in Escherichia coli at 0.2 to 1 uM by Biolayer Interferometric analysis; procedure, shortened: as §1
[35] = molecular target: Transcription initiation factor TFIID subunit 1 (Homo sapiens) (UniProt P21675); test: Binding affinity to biotinylated TAF1 bromodomain-1 (unknown origin) expressed in Escherichia coli at 0.2 to 1 uM by Biolayer Interferometric analysis; procedure, shortened: as §1
[36] = molecular target: Protein polybromo-1 (Homo sapiens) (UniProt Q86U86); test: Binding affinity to biotinylated PB1 bromodomain-4 (unknown origin) expressed in Escherichia coli at 0.2 to 1 uM by Biolayer Interferometric analysis; procedure, shortened: as §1
[37] = molecular target: CREB-binding protein (Homo sapiens) (UniProt Q92793); test: Binding affinity to biotinylated CREBBP (unknown origin) expressed in Escherichia coli at 0.2 to 1 uM by Biolayer Interferometric analysis; procedure, shortened: as §1
[38] = molecular target: Transcription initiation factor TFIID subunit 1-like (Homo sapiens) (UniProt Q8IZX4); test: Binding affinity to biotinylated TAF1L bromodomain-2 (unknown origin) expressed in Escherichia coli at 0.2 to 1 uM by Biolayer Interferometric analysis; procedure, shortened: as §1
[39] = molecular target: Bromodomain adjacent to zinc finger domain protein 2B (Homo sapiens) (UniProt Q9UIF8); test: Binding affinity to biotinylated C-terminal Avi/His-TEV-tagged BAZ2B (unknown origin) expressed in Escherichia coli at 0.2 to 1 uM by Biolayer Interferometric analysis; procedure, shortened: as §1

Compound	Activity [1]	Activity [2]	Activity [3]	Activity [4]	Activity [5]	Activity [6]	Activity [7]	Activity [8]	Activity [10]	Activity [11]	Activity [12]	Activity [13]	Activity [14]	Activity [15]	Activity [16]	Activity [17]	Activity [18]	Activity [19]	Activity [20]	Activity [21]	also measured
CCCOc1ccn2c(C(C)=O)cc(-c3ccccc3S(C)(=O)=O)c2c1	inactive	inactive	inactive	inactive	inactive	inactive	inactive	inactive	inactive	inactive	inactive	inactive	inactive	inactive	inactive	inactive	inactive	inactive	inactive	inactive	Kb [9]: 0.826 ×10⁶ /M; Activity [22]: inactive; Activity [23]: inactive; Activity [24]: inactive; Activity (Peregrin (Homo sapiens)): inactive; Activity [25]: inactive; Activity [26]: inactive; Activity [27]: inactive; Activity [28]: inactive; Activity [29]: inactive; Activity [30]: inactive; Activity [31]: inactive; Activity [32]: inactive; Activity [33]: inactive; Activity [34]: inactive; Activity [35]: inactive; Activity [36]: inactive; Activity [37]: inactive
CCCOc1ccn2c(C(C)=O)cc(-c3cccc(OC)c3)c2c1	inactive	inactive	inactive	inactive	inactive	inactive	inactive	inactive	inactive	inactive	inactive	inactive	inactive	inactive	inactive	inactive	inactive	inactive	inactive	inactive	Activity [22]: inactive; Activity [23]: inactive; Activity [24]: inactive; Activity (Peregrin (Homo sapiens)): inactive; Activity [25]: inactive; Activity [26]: inactive; Activity [38]: inactive; Activity [27]: inactive; Activity [28]: inactive; Activity [29]: inactive; Activity [30]: inactive; Activity [31]: inactive; Activity [39]: inactive; Activity [32]: inactive; Activity [33]: inactive; Activity [34]: inactive; Activity [35]: inactive; Activity [36]: inactive; Activity [37]: inactive
